According to ChEMBL document CHEMBL3352173, “Optimization of pyrrolamide topoisomerase II inhibitors toward identification of an antibacterial clinical candidate (AZD5099)” (J Med Chem, 2014):
Converted amounts (≈) assume the structure as drawn.

Experiments:
Staphylococcus aureus [1] = experiment: Antibacterial activity against methicillin-sensitive Staphylococcus aureus ARC516 infected in neutropenic CD1 mouse thigh model assessed as decrease in bacterial viable counts at 30 mg/kg, ip after 24 hrs; type: functional; conditions: route intraperitoneal
[2] = AUC in methicillin-sensitive Staphylococcus aureus ARC516 infected in neutropenic CD1 mouse thigh model at 30 mg/kg, ip q24; type: ADME, organism-based; set-up: dose 30 mg/kg, route intraperitoneal; conditions: in vivo
Staphylococcus aureus [3] = experiment: Antibacterial activity against methicillin-sensitive Staphylococcus aureus ARC516 infected in ip dosed neutropenic CD1 mouse thigh model assessed as decrease in bacterial viable counts treated for q24; type: functional; conditions: ARC516, Thigh muscle
Staphylococcus aureus [4] = experiment: Antimicrobial activity against Staphylococcus aureus by broth microdilution/CLSI method; type: functional
Enterococcus faecalis [5] = experiment: Antimicrobial activity against Enterococcus faecalis by broth microdilution/CLSI method; type: functional
Enterococcus faecalis [6] = experiment: Antimicrobial activity against vancomycin-resistant Enterococcus faecalis by broth microdilution/CLSI method; type: functional
Enterococcus faecium [7] = experiment: Antimicrobial activity against Enterococcus faecium by broth microdilution/CLSI method; type: functional
Enterococcus faecium [8] = experiment: Antimicrobial activity against vancomycin-resistant Enterococcus faecium by broth microdilution/CLSI method; type: functional
Haemophilus influenzae [9] = experiment: Antimicrobial activity against amoxicillin-resistant Haemophilus influenzae by broth microdilution/CLSI method; type: functional
Staphylococcus aureus [10] = experiment: Antimicrobial activity against 2 times drug resistance selected Staphylococcus aureus ARC516-2F by broth microdilution/CLSI method; type: functional
Staphylococcus aureus [11] = experiment: Antimicrobial activity against 2 times drug resistance selected Staphylococcus aureus ARC2381-3F by broth microdilution/CLSI method; type: functional
Staphylococcus aureus [12] = experiment: Antimicrobial activity against 2 times drug resistance selected Staphylococcus aureus ARC2398-2F by broth microdilution/CLSI method; type: functional
Staphylococcus aureus [13] = experiment: Ratio of MIC for 2 times drug resistance selected Staphylococcus aureus ARC516-2F to MIC for Staphylococcus aureus ARC516; type: functional
Staphylococcus aureus [14] = experiment: Ratio of MIC for 2 times drug resistance selected Staphylococcus aureus ARC1692-1F to MIC for Staphylococcus aureus ARC1692; type: functional
Staphylococcus aureus [15] = experiment: Ratio of MIC for 2 times drug resistance selected Staphylococcus aureus ARC2381-2F to MIC for Staphylococcus aureus ARC2381; type: functional
Staphylococcus aureus [16] = experiment: Ratio of MIC for 2 times drug resistance selected Staphylococcus aureus ARC2381-3F to MIC for Staphylococcus aureus ARC2381; type: functional
[17] = Selectivity ratio for human topoisomerase 2 alpha to bacterial type 2 topoisomerase
Cytochrome P450 3A4 = Cytochrome P450 3A4 (Homo sapiens, UniProt P08684); experiment: Inhibition of human CYP3A4 at 50 uM; type: ADME
Sequence of Cytochrome P450 3A4 (P08684 whole entry): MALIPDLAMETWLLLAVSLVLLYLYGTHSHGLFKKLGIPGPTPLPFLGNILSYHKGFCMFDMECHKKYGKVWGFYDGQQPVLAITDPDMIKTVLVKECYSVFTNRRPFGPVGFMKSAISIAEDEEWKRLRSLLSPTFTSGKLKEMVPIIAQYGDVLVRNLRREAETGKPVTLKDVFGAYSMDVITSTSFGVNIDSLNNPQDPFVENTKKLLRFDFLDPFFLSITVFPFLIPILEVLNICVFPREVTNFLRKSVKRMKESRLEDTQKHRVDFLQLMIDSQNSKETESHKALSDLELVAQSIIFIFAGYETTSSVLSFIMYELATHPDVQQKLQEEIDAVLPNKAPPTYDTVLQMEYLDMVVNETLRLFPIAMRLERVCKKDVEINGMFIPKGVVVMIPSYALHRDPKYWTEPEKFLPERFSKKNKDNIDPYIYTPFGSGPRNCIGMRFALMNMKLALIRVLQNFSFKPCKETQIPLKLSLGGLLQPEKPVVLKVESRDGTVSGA

Cytochrome P450 1A2 = target: T1, Cytochrome P450 1A2 (Homo sapiens, UniProt P05177); experiment: Inhibition of human CYP1A2 at 50 uM; type: ADME
T1 sequence (P05177 whole entry): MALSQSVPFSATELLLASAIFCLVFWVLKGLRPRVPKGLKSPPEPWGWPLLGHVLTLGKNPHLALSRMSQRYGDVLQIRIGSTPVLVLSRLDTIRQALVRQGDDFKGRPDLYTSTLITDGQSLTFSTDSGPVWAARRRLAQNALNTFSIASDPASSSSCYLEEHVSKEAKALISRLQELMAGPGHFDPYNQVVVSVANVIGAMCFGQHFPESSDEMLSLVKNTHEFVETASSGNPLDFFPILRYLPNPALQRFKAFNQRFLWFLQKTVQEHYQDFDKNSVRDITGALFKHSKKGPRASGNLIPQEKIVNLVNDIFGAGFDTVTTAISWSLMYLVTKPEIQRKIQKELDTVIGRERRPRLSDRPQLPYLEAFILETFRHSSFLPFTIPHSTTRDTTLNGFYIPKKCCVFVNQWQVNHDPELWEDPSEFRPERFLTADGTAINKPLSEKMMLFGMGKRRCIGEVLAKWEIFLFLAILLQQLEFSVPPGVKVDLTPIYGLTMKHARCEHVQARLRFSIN

Cytochrome P450 2C8 = target: T2, Cytochrome P450 2C8 (Homo sapiens, UniProt P10632); experiment: Inhibition of human CYP2C8 at 50 uM; type: ADME
T2 sequence (P10632 whole entry): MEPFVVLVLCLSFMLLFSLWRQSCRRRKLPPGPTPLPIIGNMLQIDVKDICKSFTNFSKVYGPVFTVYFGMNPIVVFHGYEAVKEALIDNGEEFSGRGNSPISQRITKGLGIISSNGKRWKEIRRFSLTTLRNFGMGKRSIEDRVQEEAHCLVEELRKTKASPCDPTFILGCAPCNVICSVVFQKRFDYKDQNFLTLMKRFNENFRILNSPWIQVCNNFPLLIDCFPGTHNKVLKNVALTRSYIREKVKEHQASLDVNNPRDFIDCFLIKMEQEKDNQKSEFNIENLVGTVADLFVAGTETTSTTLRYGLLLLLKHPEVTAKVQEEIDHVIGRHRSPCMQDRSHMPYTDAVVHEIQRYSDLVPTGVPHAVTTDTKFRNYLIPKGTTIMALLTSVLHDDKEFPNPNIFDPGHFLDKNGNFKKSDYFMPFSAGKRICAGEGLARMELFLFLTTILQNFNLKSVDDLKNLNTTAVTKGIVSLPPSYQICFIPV

Cytochrome P450 2D6 = Cytochrome P450 2D6 (Homo sapiens, UniProt P10635); experiment: Inhibition of human CYP2D6 at 50 uM; type: ADME
Sequence of Cytochrome P450 2D6 (P10635 whole entry): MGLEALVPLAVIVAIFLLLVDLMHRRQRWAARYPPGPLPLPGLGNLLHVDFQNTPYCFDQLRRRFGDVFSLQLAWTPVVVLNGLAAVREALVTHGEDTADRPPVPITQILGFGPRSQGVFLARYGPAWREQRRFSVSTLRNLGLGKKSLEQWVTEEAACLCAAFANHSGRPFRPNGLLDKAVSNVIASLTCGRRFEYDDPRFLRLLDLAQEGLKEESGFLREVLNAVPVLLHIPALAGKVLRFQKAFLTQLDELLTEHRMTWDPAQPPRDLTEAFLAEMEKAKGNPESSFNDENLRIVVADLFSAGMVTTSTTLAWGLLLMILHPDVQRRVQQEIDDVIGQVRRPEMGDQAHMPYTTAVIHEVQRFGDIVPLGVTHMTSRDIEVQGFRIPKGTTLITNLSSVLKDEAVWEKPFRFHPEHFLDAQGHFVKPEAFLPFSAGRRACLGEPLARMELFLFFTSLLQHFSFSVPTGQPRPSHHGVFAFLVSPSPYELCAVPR

Cytochrome P450 2C19 = Cytochrome P450 2C19 (Homo sapiens, UniProt P33261); experiment: Inhibition of human CYP2C19 at 50 uM; type: ADME
Sequence of Cytochrome P450 2C19 (P33261 whole entry): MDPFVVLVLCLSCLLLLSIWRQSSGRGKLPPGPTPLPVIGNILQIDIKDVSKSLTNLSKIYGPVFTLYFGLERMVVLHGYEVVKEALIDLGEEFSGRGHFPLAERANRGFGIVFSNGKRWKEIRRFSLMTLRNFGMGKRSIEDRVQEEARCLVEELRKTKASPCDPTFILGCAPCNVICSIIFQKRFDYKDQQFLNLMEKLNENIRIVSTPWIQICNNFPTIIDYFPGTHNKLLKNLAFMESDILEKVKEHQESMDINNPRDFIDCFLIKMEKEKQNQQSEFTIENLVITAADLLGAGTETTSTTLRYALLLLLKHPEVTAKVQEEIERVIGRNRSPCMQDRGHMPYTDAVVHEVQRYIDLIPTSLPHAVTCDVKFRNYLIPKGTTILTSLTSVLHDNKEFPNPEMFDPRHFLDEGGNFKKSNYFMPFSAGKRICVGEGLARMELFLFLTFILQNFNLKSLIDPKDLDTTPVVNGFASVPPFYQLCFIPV

[18] = target: ATP-binding cassette sub-family C member 2 (Homo sapiens, UniProt Q92887); experiment: Inhibition of ATPase activity of human MRP2 assessed as inorganic phosphate
[19] = target: ATP-binding cassette sub-family C member 2 (Rattus norvegicus, UniProt Q63120); experiment: Stimulation of ATPase activity of rat Mrp2 assessed as inorganic phosphate
Sequence of ATP-binding cassette sub-family C member 2 (Rattus norvegicus, UniProt Q63120) (Q63120 whole entry): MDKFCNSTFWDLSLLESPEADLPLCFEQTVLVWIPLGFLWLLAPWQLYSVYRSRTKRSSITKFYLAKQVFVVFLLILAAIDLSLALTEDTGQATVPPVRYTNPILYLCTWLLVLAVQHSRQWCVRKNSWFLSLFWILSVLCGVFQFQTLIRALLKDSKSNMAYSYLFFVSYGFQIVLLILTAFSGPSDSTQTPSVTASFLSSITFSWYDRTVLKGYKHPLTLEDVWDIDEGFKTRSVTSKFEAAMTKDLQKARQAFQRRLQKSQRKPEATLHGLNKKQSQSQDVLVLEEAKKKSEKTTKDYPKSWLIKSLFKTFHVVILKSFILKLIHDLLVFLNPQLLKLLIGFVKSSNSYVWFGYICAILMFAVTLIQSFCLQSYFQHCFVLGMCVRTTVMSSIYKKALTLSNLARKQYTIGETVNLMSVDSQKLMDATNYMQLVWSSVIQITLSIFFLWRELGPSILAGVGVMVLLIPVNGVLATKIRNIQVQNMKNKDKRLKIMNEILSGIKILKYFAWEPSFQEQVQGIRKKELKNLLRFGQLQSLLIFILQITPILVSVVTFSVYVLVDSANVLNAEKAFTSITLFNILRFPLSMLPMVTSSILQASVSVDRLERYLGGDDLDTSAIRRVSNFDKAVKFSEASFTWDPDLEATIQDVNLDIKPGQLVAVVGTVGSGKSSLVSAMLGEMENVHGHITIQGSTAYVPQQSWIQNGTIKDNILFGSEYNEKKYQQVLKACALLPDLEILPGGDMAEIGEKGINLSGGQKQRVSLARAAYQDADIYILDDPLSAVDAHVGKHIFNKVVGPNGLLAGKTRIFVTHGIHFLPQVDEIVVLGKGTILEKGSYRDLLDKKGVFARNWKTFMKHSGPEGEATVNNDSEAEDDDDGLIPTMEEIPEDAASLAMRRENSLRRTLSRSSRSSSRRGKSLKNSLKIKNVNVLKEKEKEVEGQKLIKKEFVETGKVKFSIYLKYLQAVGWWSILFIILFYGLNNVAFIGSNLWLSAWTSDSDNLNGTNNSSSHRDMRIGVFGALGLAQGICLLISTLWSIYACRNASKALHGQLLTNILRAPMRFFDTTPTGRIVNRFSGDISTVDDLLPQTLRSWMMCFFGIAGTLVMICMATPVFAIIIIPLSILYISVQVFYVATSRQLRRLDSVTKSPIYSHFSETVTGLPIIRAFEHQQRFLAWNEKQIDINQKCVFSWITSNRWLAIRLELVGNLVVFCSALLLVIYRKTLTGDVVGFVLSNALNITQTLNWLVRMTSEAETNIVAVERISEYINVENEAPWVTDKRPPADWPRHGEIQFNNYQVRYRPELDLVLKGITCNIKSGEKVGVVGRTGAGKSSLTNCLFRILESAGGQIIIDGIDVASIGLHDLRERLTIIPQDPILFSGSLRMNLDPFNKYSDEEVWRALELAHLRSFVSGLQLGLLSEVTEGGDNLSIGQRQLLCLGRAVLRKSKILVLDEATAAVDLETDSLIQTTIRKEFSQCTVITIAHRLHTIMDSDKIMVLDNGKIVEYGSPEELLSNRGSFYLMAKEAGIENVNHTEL

Haemophilus influenzae [20] = experiment: Antimicrobial activity against Haemophilus influenzae by broth microdilution/CLSI method; type: functional; conditions: Haemophilus influenzae; read-out: MIC
[21] = Clearance in Wistar rat at 10 mg/kg, iv; type: ADME, organism-based; set-up: dose 10 mg/kg, route intravenous; conditions: in vivo
DNA gyrase subunit B = DNA gyrase subunit B (Staphylococcus aureus, UniProt P0A0K8); experiment: Inhibition of ATPase activity of Staphylococcus aureus GyrB
Sequence of DNA gyrase subunit B (P0A0K8 whole entry): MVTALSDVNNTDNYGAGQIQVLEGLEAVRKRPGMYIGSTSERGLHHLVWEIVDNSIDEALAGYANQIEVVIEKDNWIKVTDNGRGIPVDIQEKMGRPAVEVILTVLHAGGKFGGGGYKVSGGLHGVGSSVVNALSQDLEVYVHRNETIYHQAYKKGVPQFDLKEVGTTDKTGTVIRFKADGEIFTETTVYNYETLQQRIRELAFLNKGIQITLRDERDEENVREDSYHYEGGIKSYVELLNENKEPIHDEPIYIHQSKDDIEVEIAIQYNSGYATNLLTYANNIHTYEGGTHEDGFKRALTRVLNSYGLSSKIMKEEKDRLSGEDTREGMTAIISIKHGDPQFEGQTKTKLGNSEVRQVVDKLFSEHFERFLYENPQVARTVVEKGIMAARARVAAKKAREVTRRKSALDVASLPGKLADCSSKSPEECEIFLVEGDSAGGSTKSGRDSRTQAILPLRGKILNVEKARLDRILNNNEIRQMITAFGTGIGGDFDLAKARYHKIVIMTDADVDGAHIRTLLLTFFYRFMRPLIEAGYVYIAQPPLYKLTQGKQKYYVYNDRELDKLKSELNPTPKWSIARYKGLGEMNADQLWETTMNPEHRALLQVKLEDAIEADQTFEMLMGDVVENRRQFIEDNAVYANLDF
Procedure, shortened: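 IC50 was determined against S. aureus GyrB in the routine screening assay. The enzyme concentration limits resolution below 10 nM.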

Streptococcus pyogenes = experiment: Antimicrobial activity against Streptococcus pyogenes by broth microdilution/CLSI method; type: functional
Staphylococcus aureus [22] = experiment: Antimicrobial activity against methicillin, quinolone-resistant Staphylococcus aureus by broth microdilution/CLSI method; type: functional; conditions: Staphylococcus aureus; read-out: MIC
Moraxella catarrhalis = experiment: Antimicrobial activity against Moraxella catarrhalis by broth microdilution/CLSI method; type: functional; conditions: Moraxella catarrhalis; read-out: MIC
[23] = Octanol-phosphate buffer distribution coefficient, log D of the compound at pH 7.4 by shake flask method; type: physicochemical
[24] = Percentage unbound in human plasma; type: ADME, cell-free
[25] = Solubility of the compound; type: physicochemical
[26] = Bioavailability in CD1 mouse at 10 mg/kg, […]; type: ADME, organism-based; conditions: in vivo
[27] = Bioavailability in Wistar rat at 10 mg/kg, […]; type: ADME, organism-based; conditions: in vivo
[28] = Percentage unbound in dog plasma; type: ADME, cell-free, Canis lupus familiaris
[29] = Bioavailability in dog at 10 mg/kg, iv; type: ADME, organism-based, Canis lupus familiaris; conditions: plasma

With `COC[C@H](C)NC(=O)c1nc(N2CC[C@@H](NC(=O)c3[nH]c(C)c(Cl)c3Cl)[C@@H](OC)C2)sc1C(=O)O` [AZD-5099] the “fold change (FC)” value (Staphylococcus aureus [1]) was 2, the AUC [2] was 116 µg·h/mL and the MIC (Staphylococcus aureus [3]) was 0.03 µg/mL (≈ 0.0547 µM). For the same compound, the MIC90 (Staphylococcus aureus [4]) was 0.06 µg/mL (≈ 0.109 µM), the MIC90 (Enterococcus faecalis [5]) was 0.015 µg/mL (≈ 0.0273 µM) and the MIC90 (Enterococcus faecalis [6]) was 0.015 µg/mL (≈ 0.0273 µM). The MIC90 (Enterococcus faecium [7]) was 0.06 µg/mL (≈ 0.109 µM), the MIC90 (Enterococcus faecium [8]) was 0.06 µg/mL (≈ 0.109 µM) and the MIC90 (Haemophilus influenzae [9]) was 0.25 µg/mL (≈ 0.456 µM). The MIC (Staphylococcus aureus [10]) was 0.25 µg/mL (≈ 0.456 µM), the MIC (Staphylococcus aureus [11]) was 0.13 µg/mL (≈ 0.237 µM) and the MIC (Staphylococcus aureus [12]) was 0.5 µg/mL (≈ 0.912 µM). For the same compound, the Ratio (Staphylococcus aureus [13]) was 16, the Ratio (Staphylococcus aureus [14]) was 8 and the Ratio (Staphylococcus aureus [15]) was 8. The Ratio (Staphylococcus aureus [16]) was 8, the Selectivity ratio [17] was 10000 and the “inhibition (INH)” value (Cytochrome P450 3A4) was “Not Active”. The “inhibition (INH)” value (Cytochrome P450 1A2) was “Not Active”, the “inhibition (INH)” value (Cytochrome P450 2C8) was “Not Active” and the “inhibition (INH)” value (Cytochrome P450 2D6) was “Not Active”. For the same compound, the “inhibition (INH)” value (Cytochrome P450 2C19) was “Not Active”, the IC50 [18] was 59 µM and the EC50 [19] was over 200 µM. For the same compound, the MIC (Haemophilus influenzae [20]) was 0.13 µg/mL (≈ 0.237 µM), the clearance [21] was 4 mL/min/kg and the IC50 (DNA gyrase subunit B) was under 0.01 µM. It also gave an MIC (Streptococcus pyogenes) of 0.014 µg/mL (≈ 0.0255 µM), an MIC (Staphylococcus aureus [22]) of 0.057 µg/mL (≈ 0.104 µM) and an MIC (Moraxella catarrhalis) of under 0.008 µg/mL. It also gave a logD [23] of 1.4, a fraction unbound [24] of 0.025 and a solubility [25] of 960 µM (≈ 527 µg/mL). For the same compound, the bioavailability [26] was 100%, the bioavailability [27] was 81% and the fraction unbound [28] was 0.062. For the same compound, the bioavailability [29] was 96%.
